Measured values pooled from the literature.
Compare with care: the assays were run in different laboratories.
Target: NT-3 growth factor receptor (NTRK3, Homo sapiens, UniProt Q16288)

| Structure (SMILES) | test | conditions | measurement | result |
| --- | --- | --- | --- | --- |
| CS(=O)(=O)NCC[C@H](NC(=O)c1cncc2c1cnn2-c1ccc(F)cc1)c1ccnc(S(C)(=O)=O)c1 | cell-free assay, competition with immobilised ligand | 1 µM | remaining binding | 100% |
| Nc1ncnc2occ(-c3ccc(NC(=O)Nc4cc(C(F)(F)F)ccc4F)cc3)c12 | cell-free assay | 20 µM | remaining signal | 0.25% |
| Cc1c(NC(=O)c2cc(C(N)=O)nc3cc(F)ccc23)c(C(F)(F)F)nn1Cc1ccc(C(C)(C)C)cc1 | cell-free assay, competition with immobilised ligand | 1 µM | remaining binding | 100% |
| CC(C)(C)c1nc(-c2cccc(NS(=O)(=O)c3c(F)cccc3F)c2F)c(-c2ccnc(N)n2)s1 | enzyme activity, inhibitor, radiometric | 1 µM | remaining activity | 93% |
| O=C(Nc1ccc(Cl)cc1)Nc1cccc(C(=O)Nc2ccc3[nH]ncc3c2)c1 | enzyme activity, inhibitor, FRET | 1 µM | inhibition | 15.4% |
| CN(C(=O)c1ccccc1)c1cc(N(C)c2ccc3c(c2)CCc2ccc(C(=O)NCCN4CCOCC4)cc2C3=O)ccc1F | cell-free assay, competition with immobilised ligand | 1 µM | remaining binding | 90% |
| Cc1ccc(C(=O)NCc2ccsc2)cc1C#Cc1cn(C(C)C)c2ncnc(N)c12 | enzyme activity, inhibitor | 1 µM | activity vs control | 29% |
| O=C(Nc1ccc(C(F)(F)F)cc1)Nc1cccc(C(=O)Nc2ccc3[nH]nc(-c4ccccc4)c3c2)c1 | enzyme activity, inhibitor, FRET | 1 µM | inhibition | 12.9% |
| Cc1cnc(NC2CCOCC2)nc1-n1cnc(C(=O)NC(CN)c2cc(F)cc(Cl)c2)c1 (stereo not shown) | enzyme activity, inhibitor, radiometric | 1 µM | remaining activity | 93% |
| Cc1noc([C@H]2C[C@@H](c3ccc(C(F)(F)F)cc3)CN(C(=O)N3CCS(=O)(=O)C3)C2)n1 | cell-free assay, competition with immobilised ligand | 1 µM | remaining binding | 100% |
| C[C@@H]1CCN(C(=O)CC#N)C[C@@H]1N(C)c1ncnc2[nH]ccc12 | cell-free assay | 0.5 µM | remaining signal | 90% |
| O=C(O)[C@H]1[C@H](Cn2nnc3ccccc3c2=O)CC[C@@H]1C(=O)c1ccc(OCCC2CCOCC2)cc1 | cell-free assay, competition with immobilised ligand | 1 µM | remaining binding | 82% |
| COc1cc2c(Nc3ccc(Br)cc3F)ncnc2cc1OCC1CCN(C)CC1 | cell-free assay | 0.5 µM | remaining signal | 72.2% |
| O=C(Nc1cccc(C(=O)Nc2ccc3[nH]ncc3c2)c1)Nc1ccccc1C(F)(F)F | enzyme activity, inhibitor, FRET | 1 µM | inhibition | 23.7% |
| CN(C)c1ncnc(-c2ccc3nc(Nc4cc(CN5CCN(C(=O)CC(F)(F)F)CC5)ccn4)[nH]c3c2)c1Cl | cell-free assay, competition with immobilised ligand | 1 µM | remaining binding | 61% |
| O=C(Nc1cccc(F)c1)Nc1cccc(C(=O)Nc2ccc3[nH]ncc3c2)c1 | enzyme activity, inhibitor, FRET | 1 µM | inhibition | 17% |
| NS(=O)(=O)c1cc(NC(=O)Cc2ccccc2)ccc1Oc1cccc(Cl)c1 | cell-free assay, competition with immobilised ligand | 1 µM | remaining binding | 87% |
| O=C(Nc1ccc(I)cc1)Nc1cccc(C(=O)Nc2ccc3[nH]ncc3c2)c1 | enzyme activity, inhibitor, FRET | 1 µM | inhibition | 14.6% |
| COCCOc1nc(-c2ccc(Cl)nc2)nc2c1CN(C(=O)c1ncn3ccccc13)CC2 | cell-free assay, competition with immobilised ligand | 0.1 µM | remaining binding | 100% |
| Cc1cc(NC(=O)c2cccc3cc(-c4cccc5[nH]nc(N)c45)ccc23)ccc1F | enzyme activity, inhibitor | 0.1 µM | activity vs control | 90% |
| Cc1ccc(Nc2nccc(N(C)c3ccc4c(C)n(C)nc4c3)n2)cc1S(N)(=O)=O | cell-free assay | 0.5 µM | remaining signal | 87.8% |
| O=C(Nc1cccc(C(=O)Nc2ccc3[nH]ncc3c2)c1)Nc1cccc(C(F)(F)F)c1 | enzyme activity, inhibitor, FRET | 1 µM | inhibition | 26.6% |
| O=C1NC(=O)c2cc(Nc3ccc(F)cc3)c(Nc3ccc(F)cc3)cc21 | cell-free assay | 0.5 µM | remaining signal | 95.6% |
| O=C(Nc1ccc(F)cc1)Nc1cccc(C(=O)Nc2ccc3[nH]ncc3c2)c1 | enzyme activity, inhibitor, FRET | 1 µM | inhibition | 13% |
| O=C(Nc1cnn(-c2csc(C(=O)NC3COC3)c2)c1)Nc1ccccc1Cl | enzyme activity, inhibitor | 5 µM | remaining activity | 64.3% |
